Data on 74 compounds can be found in ChEMBL document CHEMBL1125399, “Perfluorocarbon-based antidiabetic agents” (1992).

The species named for one test is Mus musculus. The test can be described thus: Percent plasma glucose concentration of drug treated mice (ob/ob) relative to vehicle control animals. It counts as functional. The method, boiled down: (§1)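 Female ob/ob mice, 10 weeks old, fed ad libitum, in groups of 7–11. Dosed po once daily for 4 days in 0.5% methyl cellulose vehicle. Decapitated the next morning; 0.1 mL blood into saline with Trasylol and EDTA; plasma glucose by autoanalyzer. Reciprocal-transformed (y = 160/x) harmonic mean given as % of vehicle. Bonferroni-adjusted comparisons.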
As to `OCC(F)(F)C(F)(F)C(F)(F)C(F)(F)C(F)(F)C(F)(F)C(F)F`, the Activity worked out at 67%.

In turn, `CN(C(=O)C(F)(F)C(F)(F)C(F)(F)C(F)(F)C(F)(F)C(F)(F)C(F)(F)F)c1ccc(Cc2nnn(C)n2)cc1` registered an Activity of 70%.

Take `O=C(O)C(F)(F)C(F)(F)C(F)(F)F`: the Activity came to 101%.

The compound `O=C(N1CCN(c2ccccn2)CC1)C(F)(F)C(F)(F)C(F)(F)C(F)(F)C(F)(F)C(F)(F)C(F)(F)F` registered an Activity of 76%.

As to `O=C(NCCCCCc1nn[nH]n1)C(F)(F)C(F)(F)C(F)(F)C(F)(F)C(F)(F)C(F)(F)C(F)(F)C(F)(F)F`, the Activity came out at 57%.

`O=C(Nc1ccccc1Cc1nn[n-]n1)C(F)(F)C(F)(F)C(F)(F)F.[Na+]` came in with an Activity of 84%.

For `O=C(Nc1ccc(CCc2nn[nH]n2)cc1)C(F)(F)C(F)(F)C(F)(F)F`, the Activity is 76%.

In turn, `O=C(Nc1ccc(Cc2nnnn2Cc2ccccc2)cc1)C(F)(F)C(F)(F)C(F)(F)C(F)(F)C(F)(F)C(F)(F)C(F)(F)F` gave an Activity of 82%.

For the compound `O=C(Nc1ccc(Cc2nnn[nH]2)cc1)C(F)(F)C(F)(F)F`, the Activity came out at 86%.

`O=C(Nc1ccc(Cc2nnn[nH]2)cc1)C(F)(F)C(F)(F)C(F)(F)C(F)(F)C(F)(F)C(F)(F)C(F)(F)C(F)F` displayed an Activity of 65%.

For the compound `O=C(NCCCCCc1nnn[nH]1)C(F)(F)F`, the Activity is listed as 95%.

With `O=C(Nc1ccc(Cc2nn[n-]n2)cc1)C(F)(F)C(F)(F)C(F)(F)C(F)(F)C(F)(F)C(F)(F)C(F)(F)F.[Na+]`, the Activity is reported as 55%.

The compound `O=C(NCc1ccccc1)C(F)(F)C(F)(F)C(F)(F)C(F)(F)C(F)(F)C(F)(F)C(F)(F)F` gave an Activity of 106%.

In turn, `O=C(Nc1ccccc1Cc1nn[nH]n1)C(F)(F)C(F)(F)C(F)(F)F` came in with an Activity of 91%.

Turning to `O=C(NCC(F)(F)C(F)(F)C(F)(F)F)c1ccc(Cc2nn[nH]n2)cc1`, the Activity was 90%.

The compound `O=C(Nc1cccc(Cc2nn[nH]n2)c1)C(F)(F)C(F)(F)C(F)(F)C(F)(F)C(F)(F)C(F)(F)C(F)(F)F` displayed an Activity of 60%.

For the compound `O=C(O)C(F)(F)C(F)(F)C(F)(F)C(F)(F)C(F)(F)C(F)(F)C(F)(F)F`, the Activity is given as 60%.

In turn, `O=C(Nc1cccc2ncccc12)C(F)(F)C(F)(F)C(F)(F)C(F)(F)C(F)(F)C(F)(F)C(F)(F)F` had an Activity of 64%.

`O=C(NCC(F)(F)C(F)(F)C(F)(F)F)c1cccc(Cc2nn[nH]n2)c1` showed an Activity of 93%.

With `COc1ccc2c(c1)CCCN2C(=O)C(F)(F)C(F)(F)C(F)(F)C(F)(F)C(F)(F)C(F)(F)C(F)(F)F`, the Activity was 132%.

In the case of `O=C(Nc1ccc(Cc2nnn[nH]2)cc1)C(F)(F)C(F)(F)C(F)(F)C(F)(F)C(F)(F)C(F)(F)C(F)(F)C(F)(F)C(F)(F)C(F)F`, the Activity was found to be 62%.

For the compound `O=C(Nc1ccc(CCCc2nn[nH]n2)cc1)C(F)(F)C(F)(F)C(F)(F)F`, the Activity is 72%.

`O=C(Nc1ccc(Cc2nn[nH]n2)cc1)C(F)(F)C(F)(F)C(F)(F)F` had an Activity of 96%.

`NC(=O)C(F)(F)C(F)(F)C(F)(F)C(F)(F)C(F)(F)C(F)(F)C(F)(F)F`: the Activity amounted to 65%.

`O=C(Nc1ccccn1)C(F)(F)C(F)(F)C(F)(F)C(F)(F)C(F)(F)C(F)(F)C(F)(F)F` had an Activity of 56%.

The compound `CCNS(=O)(=O)C(F)(F)C(F)(F)C(F)(F)C(F)(F)C(F)(F)C(F)(F)C(F)(F)C(F)(F)F` [SULFLURAMID] returned an Activity of 90%.

In turn, `O=C(Nc1ccc(Cc2nnn[nH]2)cc1)C(F)(F)C(F)(F)C(F)(F)C(F)(F)C(F)(F)C(F)(F)C(F)(F)C(F)(F)C(F)(F)F` registered an Activity of 71%.

Take `O=C(NCCCCCc1nn[n-]n1)C(F)(F)C(F)(F)C(F)(F)C(F)(F)C(F)(F)C(F)(F)C(F)(F)C(F)(F)F.[Na+]`: the Activity was found to be 62%.

For the compound `O=C(Nc1ccc(CCCc2nn[nH]n2)cc1)C(F)(F)C(F)(F)C(F)(F)C(F)(F)C(F)(F)C(F)(F)C(F)(F)F`, the Activity is given as 63%.

As to `CCCCCCCCCCCCCCCCCC(=O)Nc1ccc(Cc2nn[nH]n2)cc1`, the Activity was found to be 108%.

In turn, `O=C(Nc1ncccn1)C(F)(F)C(F)(F)C(F)(F)C(F)(F)C(F)(F)C(F)(F)C(F)(F)F` displayed an Activity of 49%.

The compound `O=C(NO)C(F)(F)C(F)(F)C(F)(F)C(F)(F)C(F)(F)C(F)(F)C(F)(F)F` came in with an Activity of 52%.

`O=C(Nc1ccc(CCCCc2nn[nH]n2)cc1)C(F)(F)C(F)(F)C(F)(F)C(F)(F)C(F)(F)C(F)(F)C(F)(F)F` had an Activity of 73%.

Regarding `O=C(NCCCCCc1nnn[nH]1)C(F)(F)C(F)(F)C(F)(F)F`, the Activity is reported as 91%.

Consider `O=C(Nc1ccc(-c2nn[nH]n2)cc1)C(F)(F)C(F)(F)C(F)(F)C(F)(F)C(F)(F)C(F)(F)C(F)(F)F`, for which the Activity worked out at 82%.

Turning to `O=C(N1CCCc2ccccc21)C(F)(F)C(F)(F)C(F)(F)C(F)(F)C(F)(F)C(F)(F)C(F)(F)F`, the Activity amounted to 115%.

On to `O=C(NCCc1ccccn1)C(F)(F)C(F)(F)C(F)(F)C(F)(F)C(F)(F)C(F)(F)C(F)(F)F`, for which the Activity came out at 63%.

Regarding `O=C(Nc1ccc(Cc2nn[nH]n2)cc1)c1c(F)c(F)c(F)c(F)c1F`, the Activity is 75%.

In turn, `O=C(Nc1ccc(Cc2nnn[nH]2)cc1)C(F)(F)C(F)(F)C(F)(F)C(F)(F)C(F)(F)C(F)(F)F` registered an Activity of 93%.

Compound `O=C(Nc1nn[nH]n1)C(F)(F)C(F)(F)C(F)(F)C(F)(F)C(F)(F)C(F)(F)C(F)(F)F` returned an Activity of 64%.

`O=C(Nc1ccc(CCc2nn[nH]n2)cc1)C(F)(F)C(F)(F)C(F)(F)C(F)(F)C(F)(F)C(F)(F)C(F)(F)F` returned an Activity of 119%.

Turning to `O=C(Nc1cccc(Cc2nn[n-]n2)c1)C(F)(F)C(F)(F)C(F)(F)F.[Na+]`, the Activity was determined as 71%.

For `O=C(Nc1ccc(Cc2nnn[nH]2)cc1)C(F)(F)C(F)(F)C(F)(F)C(F)(F)C(F)(F)C(F)(F)C(F)(F)C(F)(F)F`, the Activity is given as 63%.

As to `NCC(F)(F)C(F)(F)C(F)(F)C(F)(F)C(F)(F)C(F)(F)C(F)(F)F`, the Activity stood at 84%.

For `O=C(N(Cc1ccccc1)c1cccc(Cc2nn[nH]n2)c1)C(F)(F)C(F)(F)C(F)(F)F`, the Activity stood at 78%.

As for `O=C(NCCc1nnn[nH]1)C(F)(F)C(F)(F)C(F)(F)C(F)(F)C(F)(F)C(F)(F)C(F)(F)C(F)(F)F`, the Activity was determined as 65%.

For `O=C(Nc1ccccc1O)C(F)(F)C(F)(F)C(F)(F)C(F)(F)C(F)(F)C(F)(F)C(F)(F)F`, the Activity is recorded as 85%.

`CC1(COc2ccc(CC3SC(=O)NC3=O)cc2)CCCCC1` (centres undefined) [CIGLITAZONE]: the Activity stood at 70%.

In the case of `O=C(Nc1ccccc1)C(F)(F)C(F)(F)C(F)(F)C(F)(F)C(F)(F)C(F)(F)C(F)(F)F`, the Activity stood at 74%.

In turn, `O=C(Nc1cccnc1)C(F)(F)C(F)(F)C(F)(F)C(F)(F)C(F)(F)C(F)(F)C(F)(F)F` displayed an Activity of 74%.

`O=C(NCCCCCc1nn[nH]n1)C(F)(F)C(F)(F)C(F)(F)C(F)(F)C(F)(F)C(F)(F)C(F)(F)F` showed an Activity of 54%.

Compound `O=C(NCCCCCc1nn[n-]n1)C(F)(F)C(F)(F)C(F)(F)C(F)(F)C(F)(F)C(F)(F)C(F)(F)F.[Na+]` returned an Activity of 48%.

With `CCOC(=O)C(F)(F)C(F)(F)C(F)(F)C(F)(F)C(F)(F)C(F)(F)C(F)(F)F`, the Activity stood at 72%.

In turn, `O=C(Nc1ccccc1Cc1nn[nH]n1)C(F)(F)C(F)(F)C(F)(F)C(F)(F)C(F)(F)C(F)(F)C(F)(F)F` came in with an Activity of 66%.

Take `O=C(Nc1ccc(F)cc1)C(F)(F)C(F)(F)C(F)(F)C(F)(F)C(F)(F)C(F)(F)C(F)(F)F`: the Activity turned out to be 91%.

Compound `O=C(Nc1ccc(Cc2nnn[nH]2)cc1)C(F)(F)F` gave an Activity of 104%.

With `O=C(Nc1ccc(Cc2nn[nH]n2)cc1)c1cc(C(F)(F)F)cc(C(F)(F)F)c1`, the Activity was found to be 82%.

For the compound `Cc1csc(=N)n1C(=O)C(F)(F)C(F)(F)C(F)(F)C(F)(F)C(F)(F)C(F)(F)C(F)(F)F`, the Activity was determined as 94%.

`O=C(N1CCc2ccccc2C1)C(F)(F)C(F)(F)C(F)(F)C(F)(F)C(F)(F)C(F)(F)C(F)(F)F` yielded an Activity of 87%.

Compound `CCCCCCCCC(=O)NCCCCCc1nnn[nH]1` had an Activity of 100%.

Compound `O=C(Nc1ccc(Cc2nnn[nH]2)cc1)C(F)(F)C(F)(F)C(F)(F)C(F)(F)F` showed an Activity of 92%.

In the case of `O=C(Nc1cccc(Cc2nn[nH]n2)c1)C(F)(F)C(F)(F)C(F)(F)F`, the Activity was found to be 86%.

The test system of the next test is Mus musculus. The test can be described thus: Percent plasma glucose concentration of drug treated mice (ob/ob) relative to vehicle control animals following 75 mg/kg administration. It counts as functional. The method, boiled down: as §1
Regarding `FC(F)C(F)(F)C(F)(F)C(F)(F)C(F)(F)C(F)(F)C(F)(F)F`, the Activity is 90%.

In the case of `CCCC(=O)Nc1ccc(Cc2nn[nH]n2)cc1`, the Activity was 108%.

In the case of `FC(F)(F)C(F)(F)C(F)(F)CNc1ccc(Cc2nn[nH]n2)cc1`, the Activity is reported as 99%.

Consider `OC(c1ccccc1)C(F)(F)C(F)(F)C(F)(F)C(F)(F)C(F)(F)C(F)(F)C(F)(F)C(F)(F)F` (centres undefined), for which the Activity came out at 64%.

Take `O=C(O)C(F)(F)C(F)(F)C(F)(F)C(F)(F)F`: the Activity is 133%.

With `N#CCc1ccc(NC(=O)C(F)(F)C(F)(F)C(F)(F)C(F)(F)C(F)(F)C(F)(F)C(F)(F)F)cc1`, the Activity was 69%.

Compound `O=C(CCC(F)(F)F)Nc1ccc(Cc2nn[nH]n2)cc1` had an Activity of 104%.

Consider `COC(=O)NCC(F)(F)C(F)(F)C(F)(F)C(F)(F)C(F)(F)C(F)(F)C(F)(F)F`, for which the Activity amounted to 57%.

As for `CCCCNC(=O)C(F)(F)C(F)(F)C(F)(F)C(F)(F)C(F)(F)C(F)(F)C(F)(F)F`, the Activity was found to be 70%.

As for `O=C(O)C(F)(F)C(F)(F)C(F)(F)C(F)(F)C(F)(F)C(F)(F)F`, the Activity worked out at 107%.

`Cc1ccc(NC(=O)C(F)(F)C(F)(F)C(F)(F)C(F)(F)C(F)(F)C(F)(F)C(F)(F)F)cc1`: the Activity was found to be 58%.

As for `O=C(Nc1ccc(Cc2nn[nH]n2)cc1)c1ccc(C(F)(F)F)cc1`, the Activity amounted to 130%.
